PHOSPHO1 inh: inhibitors of human PHOSPHO1 phosphatase; Q8TCT1; recombinant PHOSPHO1, absorbance phosphatase assay; inhibition, % at 13.3 µM; 290,000 compounds, 1.1% hits; AID 1565; in the data active = inhibition above about 60%
Target sequence (Q8TCT1 whole entry, looked up): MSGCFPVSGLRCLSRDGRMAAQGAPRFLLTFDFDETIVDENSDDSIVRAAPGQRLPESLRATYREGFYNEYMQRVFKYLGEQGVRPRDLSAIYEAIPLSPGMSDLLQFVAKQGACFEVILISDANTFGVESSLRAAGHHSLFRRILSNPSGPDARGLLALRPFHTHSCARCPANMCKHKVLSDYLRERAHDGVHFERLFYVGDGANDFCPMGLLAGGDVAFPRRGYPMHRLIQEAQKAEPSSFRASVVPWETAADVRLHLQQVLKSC
MrgX1 antagonist: blocks BAM8-22 activation of human MrgX1 receptor; AID 588676; Q96LB2; B-score at 10 µM; 310,000 compounds, 1.3% hits; MRGX1-HEK293 calcium flux, Fluo-4, BAM8-22 antagonism; hits give low values;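 active = calcium-response B-score plate-corrected more than 3 library SD below zero, starting fluorescence within 5 deviations, no agonist response on first addition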;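 note: peak minus trough fluorescence over baseline after final BAM8-22 challenge near maximal dose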
MrgX1 PAM: allosterically activates human MrgX1 receptor signaling; MrgX1-HEK293, Fluo-4 calcium flux, FDSS; hits give high values; B-score at 10 µM; 310,000 compounds, 0.63% hits; Q96LB2;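 active = plate-corrected calcium response at least 3 library SD above typical, normal starting fluorescence, not activating the receptor alone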;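 note: compound read alongside a low EC10 to EC30 dose of BAM8-22 agonist; peak minus trough fluorescence over baseline measured at the second addition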
RGS4 act: potentiators or activators of RGS4; HEK293 M3R/inducible RGS4, carbachol calcium flux Fluo4; hits give low values; B-score at 10 µM; 310,000 compounds, 0.92% hits;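 active = B-score of the integrated calcium signal more than 4 SD below the library mean, with starting fluorescence not abnormally high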;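 note: negative B-score means reduced calcium response which marks RGS4 activation or potentiation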
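Assay system: Inducible-RGS4 HEK293 cells carrying M3 receptor | Schedule: Compound preincubation 20 min at room temperature before agonist | Signal: Kinetic calcium fluorescence imaging with Fluo4-AM dye, 2 µM | Read-out basis: B score from integrated fluorescence ratio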
MrgX1 ag: agonists of human MrgX1 receptor; MrgX1-HEK293 cells, Fluo-4 calcium fluorescence, agonist mode; hits give high values; B-score at 10 µM; AID 588627; 310,000 compounds, 0.44% hits; Q96LB2;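 active = calcium response B-score plate-corrected fluorescence ratio at least 3 library SD, with starting fluorescence B-score inside 5 SD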
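Assay system: MrgX1-expressing HEK293 cells / Amount: fifteen thousand cells per well / Doses: test compound in the initial addition of three / Timing: cells plated overnight, dye loaded 0.5 h 37 °C, 0.5 h room temperature / Technique: kinetic calcium dye fluorescence, Fluo-4 NW / Control set: positive and negative controls per plate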
RGS4 inh: inhibitors of human RGS4; P49798; HEK293 M3R/RGS4 inducible, Fluo-4 calcium flux; hits give high values; triggered by carbachol at its EC20; B-score at 10 µM; 310,000 compounds, 0.45% hits;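 active = B-score, a plate-corrected calcium signal, over three deviations above library mean, with baseline fluorescence within five deviations of library mean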;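 note: RGS4 expression induced by doxycycline in cells with stable M3 receptor; B-score is computed from the integrated fluorescence ratio over baseline after carbachol; higher B-score means a larger calcium signal and so more RGS4 inhibition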
Target sequence (P49798 whole entry, looked up): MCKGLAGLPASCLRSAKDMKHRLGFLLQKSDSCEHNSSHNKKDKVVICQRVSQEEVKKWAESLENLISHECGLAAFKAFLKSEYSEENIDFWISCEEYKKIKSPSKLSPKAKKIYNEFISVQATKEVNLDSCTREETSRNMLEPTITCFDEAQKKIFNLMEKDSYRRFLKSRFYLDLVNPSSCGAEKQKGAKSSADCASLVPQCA
RGS4 act valid: confirmation of RGS4 activators; shares compounds with RGS4 act; 1,100 compounds, 89% hits; HEK293 M3R/RGS4 inducible, carbachol calcium flux Fluo4; inhibition, % at 10 µM;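 active = inhibition above 3 SD of the buffer control wells, cut at about 41% in these data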;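 note: signal is the integrated peak-minus-minimum Fluo4 fluorescence over baseline ratio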
M3R Ca counter: counter-screen for RGS4 activators: effect in non-induced cells; shares compounds with RGS4 act; HEK293 M3R non-induced RGS4, Fluo4 calcium flux; after carbachol challenge at its EC90; inhibition, % at 10 µM; 1,100 compounds, 82% hits;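 active = inhibition exceeding 3 SD of buffer-only control wells, cut at about 26% in these data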;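 note: percent drop in integrated peak-minus-baseline over baseline Fluo4 ratio after carbachol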
MrgX1 ag reconf: human MrgX1 agonism, re-confirmation screen; AID 602412; MrgX1-HEK293, Fluo-4 calcium fluorescence, FDSS; 600 compounds, 78% hits; activation, % at 10 µM; shares compounds with MrgX1 ag;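 active = calcium signal rise, corrected for plate position, at least 3 library SD high, with starting brightness within 5 such deviations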
HEK293 Ca flux: activity in parental HEK293 cells lacking MrgX1 | fluorescence ratio F(max-min)/F0 at 10 µM | shares compounds with MrgX1 antagonist | Fluo-4 calcium fluorescence, FDSS | AID 624111 | 4,000 compounds, 2% hits;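 active = duplicate-averaged calcium fluorescence ratio at least three times the standard deviation of buffer wells, a nonspecific response in parental cells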
HEK293 Ca counter: counter-screen for MrgX1 allosteric activators: effect in parental HEK293 cells. fluorescence ratio F(max-min)/F0 at 10 µM. parental HEK293 calcium flux, Fluo-4 fluorescence ratio; hits give high values. 4,000 compounds, 0.4% hits. shares compounds with MrgX1 antagonist;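 active = calcium fluorescence ratio, averaged over duplicates, at least 3 SD of the buffer-well ratio, meaning a nonspecific response in receptor-free cells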;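 note: untransfected parental HEK293 lacking MrgX1 used as counterscreen for MrgX1 allosteric activators; fluorescence change taken during the second addition on a kinetic imager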
HEK293 Ca cntr2: MrgX1 activator counter-screen hit in parental HEK293 cells. 4,000 compounds, 8.7% hits. Fluo-4 calcium fluorescence (FDSS); hits give high values. shares compounds with MrgX1 antagonist. fluorescence ratio F(max-min)/F0 at 10 µM. AID 624115;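 active = calcium fluorescence ratio at least three times the spread of buffer wells, meaning a non-specific response in parental cells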
Hits are given with their value; n = inactive; x = no result given. Sampled rows, rich in hits. Any-hit rate of the full collection: about 4.5%.

SMILES | PHOSPHO1 inh | MrgX1 antagonist | MrgX1 PAM | RGS4 act | MrgX1 ag | RGS4 inh | RGS4 act valid | M3R Ca counter | others
CCOC(=O)c1c(/N=C/c2c(O)n(-c3ccccc3F)c(=S)[nH]c2=O)sc2c1CCCC2 | 94 | n | n | n | n | n | x | x
O=C(/C=C/c1ccc(Br)cc1)NC(=S)N1C[C@H]2C[C@H](C1)c1cccc(=O)n1C2 | n | n | n | n | n | n | x | x
COc1ccc(C(=O)C2CCCN(C3CSCCSC3)C2)c(OC)c1 (stereo unspecified) | n | n | n | -7.7 | n | n | 45 | 84
Cc1cc(OC(C)C(=O)NCc2ccncc2)c2c3c(c(=O)oc2c1)CCC3 (stereo unspecified) | n | n | n | n | n | n | x | x
COc1ccccc1Sc1ccccc1CC(C)N (stereo unspecified) | n | n | n | n | n | n | x | x
CCCCn1c(=O)c(C(=O)Nc2ncccc2C)c(O)c2ccccc21 | n | n | n | -9.5 | 35 | n | 66 | 41 | MrgX1 ag reconf=n;HEK293 Ca flux=n;HEK293 Ca counter=n;HEK293 Ca cntr2=n
CCN(CCO)c1ccc(N=Cc2c(O)n(C)c(=S)[nH]c2=O)cc1 | n | n | n | n | 43 | n | x | x
COP(=O)(OC)C(NC(=O)C(C)(C)C)=C(Cl)Cl | n | -5.8 | n | n | n | n | x | x
CCCc1nc2ccccc2c(=O)n1-c1ccc(O)cc1 | 63 | n | n | n | n | n | x | x
CCCNC1=C(C)C(=O)C2=C(C1=O)C(COC(N)=O)[C@]1(OC)C3NC3CN21 (stereo partly specified) | n | n | n | n | n | n | x | x
CCn1ccnc1CN1CCCC(C(=O)c2cccc(C(F)(F)F)c2)C1 (stereo unspecified) | n | n | n | -9.9 | n | n | 93 | 87
CCN(CC)S(=O)(=O)c1cc(NC(=O)C(C)N2CC=C(c3ccccc3)CC2)ccc1C (stereo unspecified) | n | n | n | -7.6 | n | n | 79 | 35
O=c1[nH]c(=O)n(-c2ccccc2F)c(O)c1C=NCCC1=CCCCC1 | n | n | n | n | n | n | x | x
O=[N+]([O-])c1ccc(O)c([N+](=O)[O-])c1 | x | n | n | n | n | n | x | x
CSc1ccc(CN2CCN(Cc3ccccc3Cl)CC2)cc1 | n | n | n | n | n | n | x | x
CNC(C(=O)c1ccccc1)C(OC)c1ccc(C)cc1 (stereo unspecified) | n | n | n | n | n | n | x | x
OC(c1cccc(Cl)c1)(c1cccc(Cl)c1)C1CN2CCC1CC2 (stereo unspecified) | n | n | n | -14 | n | n | 93 | 93

Screening results deposited in PubChem by several laboratories.
